ChEMBL document CHEMBL5376019, “Design, synthesis and evaluation of 2-phenylpyrimidine derivatives as novel antifungal agents targeting CYP51” (RSC Med Chem, 2024)
Converted amounts (≈) assume the structure as drawn.

How the values were obtained:
Type in all cases: functional
[1] = test system: Candida parapsilosis; assay: Antifungal activity against Candida parapsilosis GIM 2.190 assessed as fungal growth inhibition; settings: Lodderomyces parapsilosis
Summary of the method: (§1)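 Broth microdilution per NCCLS M27-A3, with fluconazole as positive control. Assay medium was RPMI 1640 buffered with MOPS. Inocula were diluted to 1–5 × 10^3 CFU mL−1 and seeded in 96-well plates. Compounds were dissolved in DMSO and serially diluted in the growth medium. MIC was the read-out.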

[2] = test system: Candida albicans; assay: Antifungal activity against Candida albicans ATCC SC5314 assessed as fungal growth inhibition; summary of the method: as §1
[3] = test system: Pichia kudriavzevii; assay: Antifungal activity against Pichia kudriavzevii GIM 2.1 assessed as fungal growth inhibition; summary of the method: as §1
[4] = test system: Candida tropicalis; assay: Antifungal activity against Candida tropicalis CGMCC 2.3739 assessed as fungal growth inhibition; summary of the method: as §1
[5] = test system: Candida albicans; assay: Antifungal activity against Candida albicans CPCC400616 assessed as fungal growth inhibition; summary of the method: as §1
[6] = test system: Cryptococcus neoformans; assay: Antifungal activity against Cryptococcus neoformans CGMCC 2.3161 assessed as fungal growth inhibition; summary of the method: as §1
[7] = test system: Nakaseomyces glabratus; assay: Antifungal activity against clinical isolate Candida glabrata assessed as fungal growth inhibition; summary of the method: as §1

Structure (SMILES): O=C(NC(Cn1ccnc1)C(=O)c1ccccc1)c1cnc(-c2cccc(Cl)c2)nc1 (racemic)
- MIC [1]: > 64 µg/mL
- MIC [2]: > 64 µg/mL
- MIC [3]: > 64 µg/mL
- MIC [4]: > 64 µg/mL
- MIC [5]: > 64 µg/mL
- MIC [6]: > 64 µg/mL
- MIC [7]: > 64 µg/mL

Structure (SMILES): O=C(NC(Cn1ccnc1)C(=O)c1ccccc1)c1cnc(-c2ccccc2)nc1 (racemic)
- MIC [1]: > 64 µg/mL
- MIC [2]: 4 µg/mL (≈ 10.1 µM)
- MIC [3]: 16 µg/mL (≈ 40.3 µM)
- MIC [4]: 8 µg/mL (≈ 20.1 µM)
- MIC [5]: 16 µg/mL (≈ 40.3 µM)
- MIC [6]: > 64 µg/mL
- MIC [7]: 32 µg/mL (≈ 80.5 µM)

Structure (SMILES): O=C(NC(Cn1ccnc1)C(=O)c1ccccc1)c1cnc(-c2ccccc2F)nc1 (racemic)
- MIC [1]: > 64 µg/mL
- MIC [2]: > 64 µg/mL
- MIC [3]: > 64 µg/mL
- MIC [4]: > 64 µg/mL
- MIC [5]: > 64 µg/mL
- MIC [6]: > 64 µg/mL
- MIC [7]: > 64 µg/mL

Structure (SMILES): O=C(NC(Cn1ccnc1)C(=O)c1ccccc1)c1cnc(-c2cccc(F)c2)nc1 (racemic)
- MIC [1]: 16 µg/mL (≈ 38.5 µM)
- MIC [2]: 2 µg/mL (≈ 4.81 µM)
- MIC [3]: 32 µg/mL (≈ 77 µM)
- MIC [4]: 4 µg/mL (≈ 9.63 µM)
- MIC [5]: 8 µg/mL (≈ 19.3 µM)
- MIC [6]: 32 µg/mL (≈ 77 µM)
- MIC [7]: 32 µg/mL (≈ 77 µM)

Structure (SMILES): OC(Cn1cncn1)(Cn1cncn1)c1ccc(F)cc1F [FLUCONAZOLE]
- MIC [1]: 2 µg/mL (≈ 6.53 µM)
- MIC [2]: 0.5 µg/mL (≈ 1.63 µM)
- MIC [3]: 8 µg/mL (≈ 26.1 µM)
- MIC [4]: 0.5 µg/mL (≈ 1.63 µM)
- MIC [5]: 1 µg/mL (≈ 3.27 µM)
- MIC [6]: 4 µg/mL (≈ 13.1 µM)
- MIC [7]: 4 µg/mL (≈ 13.1 µM)

Structure (SMILES): O=C(NC(Cn1ccnc1)C(=O)c1ccccc1)c1cnc(-c2cccc(OC(F)(F)F)c2)nc1 (racemic)
- MIC [1]: > 64 µg/mL
- MIC [2]: > 64 µg/mL
- MIC [3]: > 64 µg/mL
- MIC [4]: > 64 µg/mL
- MIC [5]: > 64 µg/mL
- MIC [6]: > 64 µg/mL
- MIC [7]: > 64 µg/mL

Structure (SMILES): O=C(NC(Cn1ccnc1)C(=O)c1ccccc1)c1ccc(-c2ccoc2)cc1 (racemic)
- MIC [1]: > 64 µg/mL
- MIC [2]: 16 µg/mL (≈ 41.5 µM)
- MIC [3]: > 64 µg/mL
- MIC [4]: > 64 µg/mL
- MIC [5]: > 64 µg/mL
- MIC [6]: > 64 µg/mL
- MIC [7]: > 64 µg/mL

Structure (SMILES): O=C(NC(Cn1ccnc1)C(=O)c1ccccc1)c1noc2c1CCc1ccccc1-2 (stereo not given)
- MIC [2]: 8 µg/mL (≈ 19.4 µM)
- MIC [4]: 4 µg/mL (≈ 9.7 µM)
- MIC [5]: 8 µg/mL (≈ 19.4 µM)

Structure (SMILES): CC(C)c1ccc(-c2ncc(C(=O)NC(Cn3ccnc3)C(=O)c3ccccc3)cn2)cc1 (racemic)
- MIC [1]: > 64 µg/mL
- MIC [2]: > 64 µg/mL
- MIC [3]: > 64 µg/mL
- MIC [4]: > 64 µg/mL
- MIC [5]: > 64 µg/mL
- MIC [6]: > 64 µg/mL
- MIC [7]: > 64 µg/mL

Structure (SMILES): O=C(NC(Cn1ccnc1)C(=O)c1ccccc1)c1cnc(-c2ccc(Cl)cc2F)nc1 (racemic)
- MIC [1]: > 64 µg/mL
- MIC [2]: > 64 µg/mL
- MIC [3]: > 64 µg/mL
- MIC [4]: > 64 µg/mL
- MIC [5]: > 64 µg/mL
- MIC [6]: > 64 µg/mL
- MIC [7]: > 64 µg/mL

Structure (SMILES): O=C(NC(Cn1ccnc1)C(=O)c1ccccc1)c1csc(-c2ccccc2)n1 (racemic)
- MIC [1]: > 64 µg/mL
- MIC [2]: > 64 µg/mL
- MIC [3]: > 64 µg/mL
- MIC [4]: > 64 µg/mL
- MIC [5]: > 64 µg/mL
- MIC [6]: > 64 µg/mL
- MIC [7]: > 64 µg/mL

Structure (SMILES): O=C(NC(Cn1ccnc1)C(=O)c1ccc(Cl)cc1)c1cnc(-c2cccc(F)c2)nc1 (racemic)
- MIC [1]: > 64 µg/mL
- MIC [2]: 1 µg/mL (≈ 2.22 µM)
- MIC [3]: > 64 µg/mL
- MIC [4]: > 64 µg/mL
- MIC [5]: 32 µg/mL (≈ 71.1 µM)
- MIC [6]: > 64 µg/mL
- MIC [7]: > 64 µg/mL

Structure (SMILES): O=C(NC(Cn1ccnc1)C(=O)c1ccccc1)c1cnc(-c2ccc(Cl)cc2)nc1 (racemic)
- MIC [1]: > 64 µg/mL
- MIC [2]: 8 µg/mL (≈ 18.5 µM)
- MIC [3]: > 64 µg/mL
- MIC [4]: 4 µg/mL (≈ 9.26 µM)
- MIC [5]: 16 µg/mL (≈ 37 µM)
- MIC [6]: > 64 µg/mL
- MIC [7]: > 64 µg/mL

Structure (SMILES): N#Cc1ccc(-c2ncc(C(=O)NC(Cn3ccnc3)C(=O)c3ccccc3)cn2)cc1 (racemic)
- MIC [1]: > 64 µg/mL
- MIC [2]: 4 µg/mL (≈ 9.47 µM)
- MIC [3]: > 64 µg/mL
- MIC [4]: > 64 µg/mL
- MIC [5]: > 64 µg/mL
- MIC [6]: > 64 µg/mL
- MIC [7]: > 64 µg/mL

Structure (SMILES): CC(C)(C)c1cccc(-c2ncc(C(=O)NC(Cn3ccnc3)C(=O)c3ccccc3)cn2)c1 (racemic)
- MIC [1]: > 64 µg/mL
- MIC [2]: > 64 µg/mL
- MIC [3]: > 64 µg/mL
- MIC [4]: > 64 µg/mL
- MIC [5]: > 64 µg/mL
- MIC [6]: > 64 µg/mL
- MIC [7]: > 64 µg/mL

Structure (SMILES): CC(C)(C)c1ccc(-c2ncc(C(=O)NC(Cn3ccnc3)C(=O)c3ccccc3)cn2)cc1 (racemic)
- MIC [1]: > 64 µg/mL
- MIC [2]: > 64 µg/mL
- MIC [3]: > 64 µg/mL
- MIC [4]: > 64 µg/mL
- MIC [5]: > 64 µg/mL
- MIC [6]: > 64 µg/mL
- MIC [7]: > 64 µg/mL

Structure (SMILES): O=C(NC(Cn1ccnc1)C(=O)c1ccccc1)c1ccc(-c2ncccn2)cc1 (racemic)
- MIC [1]: > 64 µg/mL
- MIC [2]: > 64 µg/mL
- MIC [3]: > 64 µg/mL
- MIC [4]: > 64 µg/mL
- MIC [5]: > 64 µg/mL
- MIC [6]: > 64 µg/mL
- MIC [7]: > 64 µg/mL
